Data published in article PMC4467241 (Clinical Pharmacology in Drug Development, 2014).
Read-outs that look alike come from different tables or passages of the source. Marks after values point to notes of the source that are not given here.

Assays:
[1] = format: in vivo, human; details: for CL/F / AUC(0-t) / AUC(0-inf) / Cmax / half-life / tmax: plasma; for AUC(0-t) / AUC(0-inf) / Cmax / half-life / tmax: human, po; for AUC(0-t): AUC0–t; for AUC(0-inf): AUC0–∞
In short: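 Heparinised plasma was taken predose and at 0.5–48 h, spun within 30 min and stored at −70 °C. Parent and metabolite were measured by SPE LC–MS/MS; noncompartmental AUC, with ANOVA on log values giving geometric-mean ratio and 90% CI.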

[2] = cited from earlier work
[3] = 10 mg, MTX 10 mg oral alone (Day 1), N = 1
[4] = 12.5 mg, MTX 12.5 mg oral alone (Day 1), N = 1
[5] = 17.5 mg, MTX 17.5 mg oral alone (Day 1), N = 1
[6] = MTX 12.5 mg oral + Apremilast 30 mg Q12H (Day 8), N = 1
[7] = MTX 17.5 mg oral + Apremilast 30 mg Q12H (Day 8), N = 1
[8] = methotrexate in plasma, ANOVA, N = 15
[9] = methotrexate in plasma, all dose groups, N = 15, acceptance range 80–125%

Q: Which results are given for `CN(Cc1cnc2nc(N)nc(N)c2n1)c1ccc(C(=O)N[C@@H](CCC(=O)O)C(=O)O)cc1` [MTX, methotrexate, reference compound]?
A: CL/F ([1]; MTX 10 mg oral alone (Day 1), N = 1): 120 mL/min; CL/F ([1]; MTX 12.5 mg oral alone (Day 1), N = 1): 88 mL/min; CL/F ([1]; MTX 17.5 mg oral alone (Day 1), N = 1): 129 mL/min; CL/F ([1]; MTX 20 mg oral alone (Day 1), N = 6, arithmetic mean (SD)): 122 (33.7) mL/min; AUC(0-t) [1, 3]: 1390 ng·h/mL; AUC(0-inf) [1, 3]: 1380 ng·h/mL; Cmax [1, 3]: 323 ng/mL; half-life ([1]; 10 mg, t1/2, MTX 10 mg oral alone (Day 1), N = 1): 3.5 h; tmax [1, 3]: 1.45 h; AUC(0-t) [1, 4]: 2360 ng·h/mL; Cmax [1, 4]: 528 ng/mL; half-life ([1]; 12.5 mg, t1/2, MTX 12.5 mg oral alone (Day 1), N = 1): 3.6 h; tmax [1, 4]: 1 h; AUC(0-t) [1, 5]: 2250 ng·h/mL; Cmax [1, 5]: 646 ng/mL; half-life ([1]; 17.5 mg, t1/2, MTX 17.5 mg oral alone (Day 1), N = 1): 5.6 h; tmax [1, 5]: 1 h; AUC(0-t) [1, 6]: 3020 ng·h/mL; AUC(0-t) [1, 7]: 2270 ng·h/mL; AUC(0-inf) [1, 6]: 3010 ng·h/mL; Cmax [1, 6]: 669 ng/mL; Cmax [1, 7]: 565 ng/mL; half-life ([1]; t1/2, MTX 12.5 mg oral + Apremilast 30 mg Q12H (Day 8), N = 1): 3.2 h; tmax [1, 6]: 2.07 h; tmax [1, 7]: 1 h; Intra-subject CV% of AUC0–∞ ([1]; methotrexate in plasma, ANOVA, N = 14): 11.19%; Intra-subject CV% of AUC0–t [1, 8]: 10.57%; Intra-subject CV% of Cmax [1, 8]: 11.07%; AUC0–∞ ratio of geometric means (“methotrexate + apremilast”/“methotrexate”) ([1]; methotrexate in plasma, all dose groups, N = 14, acceptance range 80–125%): 100.39; tmax median difference (“MTX + Apremilast” − “MTX”) ([1]; methotrexate in plasma, all dose groups, N = 15, Hodges–Lehmann): 0.235 ^d hr; AUC0–t ratio of geometric means (“methotrexate + apremilast”/“methotrexate”) [1, 9]: 99.90; Cmax ratio of geometric means (“methotrexate + apremilast”/“methotrexate”) [1, 9]: 99.49; 90% CI for Cmax, AUC0–t and AUC0–∞ versus FDA acceptance range of 80–125% ([1]; methotrexate with versus without apremilast): within the acceptance range for equivalency; Fraction metabolized to 7-hydroxy methotrexate [2]: ~10%
